The values that follow come from article PMC9290029 (ACS Medicinal Chemistry Letters, 2022).

Data set [1] in a line: Pharmacokinetic assessments in rats. It counts as in vivo, Sprague Dawley rats. The note with it: for AUC: male, Sprague-Dawley, rat, plasma, po; for metabolites detected in plasma (Cmax at 30 mpk): rats, oral.
The next data set deals with humans. To be noted: clinical trials, cited from earlier work.
For data set [2], the system named is dialysis patients with hyperphosphatemia. To be noted: cited from earlier work.
The subject of another data set is Sprague Dawley rats. Nature of the data set: Rat stool and urine content, stool form scoring. It counts as in vivo. To be noted: for Increase in stool water: criterion: 10% increase from control; for Stool water dose-response: oral 0.1–3.0 mg/kg, criterion: Yes. The essentials: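 Rats are dosed orally, 3 mg/kg for screening or 0.1, 0.3, 1.0 and 3.0 mg/kg for dose-response, then held in metabolic cages. Urine sodium reduction is measured at 16 h (n = 6 per group; mean ± SEM; one-way ANOVA with Dunnett's test versus vehicle). Stool form is scored 1 (normal) to 5 (watery), and fecal water is given as percent water by weight and percent of control.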

The next data set concerns the target T1, human NHE3 (Homo sapiens, UniProt P48764).
T1 sequence (P48764 26-834): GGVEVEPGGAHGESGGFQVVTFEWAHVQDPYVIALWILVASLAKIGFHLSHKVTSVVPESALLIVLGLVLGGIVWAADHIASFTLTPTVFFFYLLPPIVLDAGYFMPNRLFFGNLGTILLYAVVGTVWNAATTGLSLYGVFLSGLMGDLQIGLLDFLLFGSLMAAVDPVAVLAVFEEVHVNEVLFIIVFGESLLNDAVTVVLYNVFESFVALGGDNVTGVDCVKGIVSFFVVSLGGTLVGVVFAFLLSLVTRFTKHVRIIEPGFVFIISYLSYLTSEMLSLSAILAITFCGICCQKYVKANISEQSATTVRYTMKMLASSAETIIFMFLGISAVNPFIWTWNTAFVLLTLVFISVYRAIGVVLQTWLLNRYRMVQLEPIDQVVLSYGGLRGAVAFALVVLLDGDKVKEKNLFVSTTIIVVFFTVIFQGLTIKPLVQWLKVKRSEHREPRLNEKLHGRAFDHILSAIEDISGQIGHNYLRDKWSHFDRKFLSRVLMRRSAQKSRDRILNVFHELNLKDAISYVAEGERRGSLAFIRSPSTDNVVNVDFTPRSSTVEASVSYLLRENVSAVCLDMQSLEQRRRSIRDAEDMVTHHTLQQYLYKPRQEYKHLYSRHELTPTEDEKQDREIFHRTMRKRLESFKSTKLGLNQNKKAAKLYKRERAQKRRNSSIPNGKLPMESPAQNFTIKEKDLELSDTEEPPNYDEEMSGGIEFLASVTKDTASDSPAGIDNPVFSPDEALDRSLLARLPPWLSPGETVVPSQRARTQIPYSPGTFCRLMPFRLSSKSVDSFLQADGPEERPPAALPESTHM
In words: Cell-based human NHE3 inhibition assay. To be noted: species not stated; data not shown. Put shortly:
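Cell deacidification assay in transfected opossum kidney cells overexpressing human or rat NHE3. Test compounds are applied across a dose range, and inhibition of intracellular pH recovery is followed with a pH-sensitive dye. Potency is reported as pIC50 for each species.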

In data set [1] (22 mg/kg), `CN1Cc2c(Cl)cc(Cl)cc2C(c2cccc(S(=O)(=O)NCCOCCOCCNC(=O)c3ccc(C(=O)NCCOCCOCCNS(=O)(=O)c4cccc(C5CN(C)Cc6c(Cl)cc(Cl)cc65)c4)cc3)c2)C1` (stereo not drawn) [Compound 20] had an AUC of under 8 ng·h/mL.

In the case of `CN1Cc2c(Cl)cc(Cl)cc2[C@H](c2cccc(S(=O)(=O)NCCOCCOCCNC(=O)NCCCCNC(=O)NCCOCCOCCNS(=O)(=O)c3cccc([C@@H]4CN(C)Cc5c(Cl)cc(Cl)cc54)c3)c2)C1` [Compound 28, tenapanor], in the data set with humans (versus the placebo), the stool consistency entry is “softened stool consistency in a dose-dependent manner”; the “stool frequency and weight” value was “increased stool frequency and weight”. In addition, the plasma concentrations with humans (humans, below the quantification limit in >95% of all plasma samples) is under 0.5 ng/mL. For the same compound, the “plasma samples below the quantification limit (0.5 ng/mL)” value with humans (humans) is listed as over 95%. Besides, the serum phosphorus levels entry in data set [2] is on record as “lowered serum phosphorus levels”. In the data set on Sprague Dawley rats, the “Increase in stool water” value is given as “Yes” and the Stool water dose-response result is listed as “Yes”. Also, the “metabolites detected in plasma (Cmax at 30 mpk)” value in data set [1] is recorded as “No metabolites detected”. In the case of `CN1Cc2c(Cl)cc(Cl)cc2C(c2ccc(S(=O)(=O)NCCOCCOCCNC(=O)NCCOCCOCCNS(=O)(=O)c3ccc(C4CN(C)Cc5c(Cl)cc(Cl)cc54)cc3)cc2)C1` (stereo not drawn) [Compound 23], the exposure (AUC) in data set [1] (17 mg/kg) is under 8 ng·h/mL.

On to `CN1Cc2c(Cl)cc(Cl)cc2C(c2cccc(S(=O)(=O)NCCOCCOCCOCCNC(=O)NCCOCCOCCOCCNS(=O)(=O)c3cccc(C4CN(C)Cc5c(Cl)cc(Cl)cc54)c3)c2)C1` (stereo not drawn) [Compound 38], for which the area under the curve (AUC) in data set [1] (1.8 mg/kg) was under 75 ng·h/mL. Regarding `CN1Cc2c(Cl)cc(Cl)cc2C(c2ccc(S(=O)(=O)NCCOCCOCCOCCNC(=O)NCCOCCOCCOCCNS(=O)(=O)c3ccc(C4CN(C)Cc5c(Cl)cc(Cl)cc54)cc3)cc2)C1` (stereo not drawn) [Compound 35], in data set [1] (5.3 mg/kg), the area under the curve (AUC) was under 19 ng·h/mL. In data set [1] (23 mg/kg), `CN1Cc2c(Cl)cc(Cl)cc2C(c2ccc(S(=O)(=O)NCCOCCOCCNC(=O)c3ccc(C(=O)NCCOCCOCCNS(=O)(=O)c4ccc(C5CN(C)Cc6c(Cl)cc(Cl)cc65)cc4)cc3)cc2)C1` (stereo not drawn) [Compound 21] showed an exposure (AUC) of under 8 ng·h/mL. As for `CN1Cc2c(Cl)cc(Cl)cc2C(c2cccc(S(N)(=O)=O)c2)C1` (stereo not drawn) [Compound 1], in data set [1] (Sprague–Dawley rats), the “pharmacodynamic (PD) effect in PK studies” value was “absence of a pharmacodynamic (PD) effect”. In the case of `CN1Cc2c(Cl)cc(Cl)cc2[C@H](c2cccc(S(=O)(=O)NCCOCCOCCNC(=O)Nc3ccc(NC(=O)NCCOCCOCCNS(=O)(=O)c4cccc([C@@H]5CN(C)Cc6c(Cl)cc(Cl)cc65)c4)cc3)c2)C1` [Compound 26], in the data set with Sprague Dawley rats, the “Increase in stool water” value is on record as “Yes” and the Stool water dose-response result was “Yes”. The “inhibition in the cell assay (maximum reached)” value on human NHE3 is listed as under 100%. Also, the “metabolites detected in plasma (Cmax at 30 mpk)” value in data set [1] is on record as “No metabolites detected”. For `CN1Cc2c(Cl)cc(Cl)cc2C(c2cccc(S(=O)(=O)NCCOCCOCCOCCNC(=O)CCC(=O)NCCOCCOCCOCCNS(=O)(=O)c3cccc(C4CN(C)Cc5c(Cl)cc(Cl)cc54)c3)c2)C1` (stereo not drawn) [Compound 44], the exposure (AUC) in data set [1] (28 mg/kg) is under 8 ng·h/mL. Compound `CN1Cc2c(Cl)cc(Cl)cc2C(c2cccc(S(=O)(=O)NCCOCCOCCNC(=O)NCCOCCOCCNS(=O)(=O)c3cccc(C4CN(C)Cc5c(Cl)cc(Cl)cc54)c3)c2)C1` (stereo not drawn) [Compound 22] returned an exposure (AUC) in data set [1] (11 mg/kg) of under 19 ng·h/mL. For the compound `CN1Cc2c(Cl)cc(Cl)cc2C(c2ccc(S(=O)(=O)NCCOCCOCCOCCNC(=O)c3ccc(C(=O)NCCOCCOCCOCCNS(=O)(=O)c4ccc(C5CN(C)Cc6c(Cl)cc(Cl)cc65)cc4)cc3)cc2)C1` (stereo not drawn) [Compound 37], the AUC in data set [1] (19 mg/kg) was under 9 ng·h/mL.
